In ChEMBL document CHEMBL4190254, “Synthesis of sulfamoylbenzamide derivatives as HBV capsid assembly effector” (Eur J Med Chem, 2017):
Activity calls are given as the source filed them. No cut-off for these calls is given here.

Assays:
[1] = target: Core antigen (Hepatitis B virus) (UniProt Q03732); test: Inhibition of capsid in HBV infected in human HepAD38 cells assessed as reduction in cccDNA formation by measuring reduction in HBe antigen secretion at 10 uM after 14 days by ELISA relative to control; format: cell-based
Chain of Core antigen (Hepatitis B virus) (Q03732 as listed by the source): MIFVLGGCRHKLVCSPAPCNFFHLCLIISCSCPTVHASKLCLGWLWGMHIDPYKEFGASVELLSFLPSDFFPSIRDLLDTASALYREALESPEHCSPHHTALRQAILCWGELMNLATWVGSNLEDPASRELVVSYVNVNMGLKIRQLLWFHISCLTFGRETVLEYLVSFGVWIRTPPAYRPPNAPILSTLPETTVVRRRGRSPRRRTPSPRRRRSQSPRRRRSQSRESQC
Summary of the method: (§1)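 HepAD38 cells, collagen-coated wells, DMEM/F12 with 10% heat-inactivated FBS. Tetracycline withdrawn 7 days to allow DNA synthesis and cccDNA formation; at day 7 tetracycline (0.3 μg/ml) plus compound re-added. Compound at 10 μM or 0.001–10 μM, medium and compound replenished every 5 days. Day-14 supernatant HBeAg by ELISA; EC50 by linear regression.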

CCRF-CEM = test: (§2) Cytotoxicity against human CEM cells by CellTiter 96 non-radioactive cell proliferation colorimetric assay; format: cell-based; conditions: ccrf-cem
Summary of the method: (§3)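 A CellTiter 96 colorimetric cell proliferation read-out was used in primary human PBM cells, CEM, Vero and HepG2 cells. CC50 is the concentration that inhibits cell growth by 50%.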

Vero = test: (§4) Cytotoxicity against African green monkey Vero cells by CellTiter 96 non-radioactive cell proliferation colorimetric assay; format: cell-based; conditions: chlorocebus sabaeus, vero; summary of the method: as §3
Hepatitis B virus [2] = test: Antiviral activity against HBV infected in human HepAD38 cells assessed as reduction in viral replication by RT-PCR method; format: functional, organism-based
Summary of the method: (§5)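 HBV DNA replication in HepAD38 cells was quantified by RT-PCR following an earlier published method, with data relative to the untreated control. EC50 (50% inhibition of HBV DNA replication) was derived by linear regression. Values are the mean ± SD of two or three replicates from 2 independent experiments.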

PBMC = test: (§6) Cytotoxicity against human PBMC by CellTiter 96 non-radioactive cell proliferation colorimetric assay; format: cell-based; summary of the method: as §3
HepG2 = test: Cytotoxicity against human HepG2 cells by CellTiter 96 non-radioactive cell proliferation colorimetric assay; format: cell-based; summary of the method: as §3
[3] = target: Core antigen (Hepatitis B virus) (UniProt Q03732); test: (§7) Inhibition of capsid in HBV infected in human HepAD38 cells assessed as reduction in tetracycline-induced cccDNA formation by measuring reduction in HBe antigen secretion after 14 days by ELISA; format: cell-based; summary of the method: as §1
Core antigen = Core antigen (Hepatitis B virus, UniProt Q03732); test: as §7; format: cell-based; summary of the method: as §1
Chain of Core antigen (Q03732 whole entry): as the sequence (Q03732 as listed by the source) above

Hepatitis B virus [4] = test: Antiviral activity against HBV infected in human HepAD38 cells assessed as reduction in extracellular viral DNA level by RT-PCR method; format: functional, organism-based; summary of the method: as §5
Hepatitis B virus [5] = test: Antiviral activity against HBV infected in human HepAD38 cells assessed as reduction in extracellular viral DNA level at 10 uM by RT-PCR method relative to control; format: functional; set-up: scale not given: the % may be the effect or the level left
Summary of the method: (§8)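 HBV DNA replication in HepAD38 cells was quantified by RT-PCR following an earlier published method. Each compound was tested at a single 10 μM concentration. Results are % inhibition ± SD relative to the untreated control.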

Hepatitis B virus [6] = test: Antiviral activity against HBV infected in human HepAD38 cells assessed as reduction in intracellular viral DNA level by RT-PCR method; format: functional, organism-based; summary of the method: as §5
Hepatitis B virus [7] = test: Antiviral activity against HBV infected in human HepAD38 cells assessed as reduction in intracellular viral DNA level at 10 uM by RT-PCR method relative to control; format: functional; set-up: scale not given: the % may be the effect or the level left
Summary of the method: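 HepAD38 cells; intracellular HBV DNA quantified by RT-PCR, expressed relative to untreated control; single-point inhibition given as percent at 10 μM, mean ± SD of two or three replicates from 2 independent experiments.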

Hepatitis B virus [8] = test: Antiviral activity against HBV infected in human HepAD38 cells assessed as inhibition of viral replication at 10 uM by RT-PCR method relative to control; format: functional; summary of the method: as §8
[9] = as §2; format: cell-based, CCRF-CEM; conditions: CEM (CCRF-CEM) cells; summary of the method: as §3
[10] = as §4; format: cell-based; conditions: chlorocebus sabaeus, Vero cells; summary of the method: as §3
[11] = as §6; format: cell-based; summary of the method: as §3
Hepatitis B virus [12] = test: Inhibition of HBV capsid cp149 assembly expressed in Escherichia coli BL21 at 20 uM preincubated for 1 hr followed by NaCl stimulation measured after overnight incubation by uranyl acetate staining based electron microscopic method
Summary of the method: (§9)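 Untagged HBV core residues 1–149 expressed in E. coli BL21 (1 mM IPTG, 16 °C overnight), purified as capsids, dissociated to dimers with 4 M urea in carbonate buffer pH 9.5; >95% pure. Dimers preincubated 1 hr with compound (20 μM), then capsid buffer added (final NaCl 300 mM, Cp149 monomer 10 μM); held 4 °C overnight; uranyl acetate negative-stain EM, single-blind.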

[13] = target: Core antigen (Hepatitis B virus) (UniProt Q03732); test: Inhibition of capsid in HBV infected in human HepAD38 cells assessed as reduction in cccDNA formation by measuring reduction in HBe antigen secretion at 3 to 4 uM after 14 days by ELISA relative to control; format: cell-based; summary of the method: as §1
Hepatitis B virus [14] = test: Antiviral activity against HBV infected in human HepDES19 cells assessed as reduction in viral replication; format: functional, organism-based
Hepatitis B virus [15] = test: Inhibition of HBV capsid cp149 assembly expressed in Escherichia coli BL21 assessed as formation of disfigured circular assemblies at 20 uM preincubated for 1 hr followed by NaCl stimulation measured after overnight incubation by uranyl acetate staining based electron microscopic method; summary of the method: as §9
Hepatitis B virus [16] = test: Inhibition of HBV capsid cp149 assembly expressed in Escherichia coli BL21 assessed as spherical capsid aggregation in to clusters at 20 uM preincubated for 1 hr followed by NaCl stimulation measured after overnight incubation by uranyl acetate staining based electron microscopic method; summary of the method: as §9

Compound | inhibition [1] | CC50 (CCRF-CEM) | CC50 (Vero) | EC50 (Hepatitis B virus [2]) | EC90 (Hepatitis B virus [2]) | CC50 (PBMC) | CC50 (HepG2) | EC90 [3] | EC50 (Core antigen) | EC50 (Hepatitis B virus [4]) | EC90 (Hepatitis B virus [4]) | EC50 (Hepatitis B virus [6]) | EC90 (Hepatitis B virus [6]) | Activity (Hepatitis B virus [7]) | inhibition at 10 µM (Hepatitis B virus [8]) | other results
O=C(Nc1ccc(F)c(F)c1)c1cc(NS(=O)(=O)C2CCCCC2)ccc1F | 67% | 74.5 µM | 6.4 µM | 3.7 µM | ≥ 10 µM | > 100 µM | 80.4 µM | > 10 µM | 9.7 µM | 3.7 µM | ≥ 10 µM | < 0.1 µM | 7.9 µM | 63% | – | Activity (Hepatitis B virus [5]): 86%
O=C(Nc1ccc(F)c(F)c1)c1cc(S(=O)(=O)NOC2CCCC2)ccc1F | – | 6.4 µM | 5.8 µM | 2.7 µM | > 10 µM | 13 µM | 26.4 µM | – | – | – | – | – | – | – | 82% | –
CN(C1CCCC1)S(=O)(=O)c1ccc(F)c(C(=O)Nc2ccc(F)c(F)c2)c1 | – | 14.5 µM | 18.3 µM | 7.7 µM | ≥ 10 µM | 25.8 µM | 48.6 µM | – | – | – | – | – | – | – | 87% | –
C=C1[C@H](CO)[C@@H](O)C[C@@H]1n1cnc2c(=O)[nH]c(N)nc21.O | < 1% | – | – | – | – | – | – | – | > 10 µM | 0.0007 µM | 0.1 µM | ≤ 0.0001 µM | 0.009 µM | 53% | – | –
O=C(Nc1ccc(F)c(F)c1)c1cc(S(=O)(=O)N2CCC(F)(F)C2)ccc1F | – | 4.8 µM | 21.3 µM | 6.7 µM | > 10 µM | > 100 µM | > 100 µM | – | – | – | – | – | – | – | 83% | –
O=C(Nc1ccc(F)c(F)c1)c1cc(NS(=O)(=O)C2CC2)ccc1F | 61% | 11.8 µM | 30.7 µM | 6.9 µM | > 10 µM | 39.2 µM | 61.8 µM | > 10 µM | 5.5 µM | 6.9 µM | > 10 µM | 0.8 µM | 8.1 µM | – | – | Activity (Hepatitis B virus [5]): 76%
Nc1ccn([C@@H]2CS[C@H](CO)O2)c(=O)n1 [LAMIVUDINE] | < 1% | – | – | – | 0.3 µM | – | > 10 µM | – | > 10 µM | – | 0.3 µM | < 0.01 µM | 0.7 µM | 74% | – | CC50 [9]: > 100 µM; CC50 [10]: > 100 µM; CC50 [11]: > 100 µM
CC(C)(NC(=O)c1cccc(S(=O)(=O)NC2CCCC2)c1)c1ccc(F)c(F)c1 | – | 64 µM | 84.3 µM | > 10 µM | – | > 100 µM | > 100 µM | – | – | – | – | – | – | – | – | inhibition (Hepatitis B virus [12]): inactive
O=C(Nc1ccc(F)c(F)c1)c1cc(S(=O)(=O)N2CC(F)(F)C(F)(F)C2)ccc1F | – | ≤ 1 µM | 9 µM | 9.2 µM | > 10 µM | > 100 µM | > 100 µM | – | – | – | – | – | – | – | 59% | –
O=C(Nc1ccc(F)c(F)c1)c1cc(S(=O)(=O)NC2CCCC2)ccc1F | – | 14 µM | 32.7 µM | 0.8 µM | 7.8 µM | 15.6 µM | 37.1 µM | 4.6 µM | 1.3 µM | 0.8 µM | 7.8 µM | 0.6 µM | 4.3 µM | – | – | inhibition [13]: 90%; EC50 (Hepatitis B virus [14]): 0.14 µM; inhibition (Hepatitis B virus [15]): Active
CCOC(=O)C1=C(CN2CCOCC2)NC(c2nccs2)=NC1c1ccc(F)cc1Br (centres undefined) | – | – | – | – | – | – | – | 1.9 µM | – | 0.2 µM | 1 µM | < 0.01 µM | 0.05 µM | 82% | – | –
O=C(Nc1ccc(F)c(F)c1)c1cc(NS(=O)(=O)C2CCCC2)ccc1F | 66% | 54.2 µM | 29.1 µM | 2.1 µM | 9.5 µM | > 100 µM | > 100 µM | > 10 µM | 6 µM | 2.1 µM | 9.5 µM | 0.3 µM | 3.6 µM | – | – | –
O=C(Nc1ccc(F)c(F)c1)c1cc(S(=O)(=O)N2CC(F)(F)C2)ccc1F | – | 3.7 µM | 14.7 µM | 1.2 µM | 6.3 µM | 69.1 µM | 27 µM | 3.2 µM | 1 µM | 1.2 µM | 6.3 µM | 0.9 µM | 9.7 µM | – | – | inhibition [13]: 90%; inhibition (Hepatitis B virus [16]): Active
